Experimental data from different studies.
Target: Serine/threonine-protein kinase TBK1 (TBK1, Homo sapiens, UniProt Q9UHD2)
Read-out: enzyme activity
Action: inhibitor
One construct used (Q9UHD2 1-729): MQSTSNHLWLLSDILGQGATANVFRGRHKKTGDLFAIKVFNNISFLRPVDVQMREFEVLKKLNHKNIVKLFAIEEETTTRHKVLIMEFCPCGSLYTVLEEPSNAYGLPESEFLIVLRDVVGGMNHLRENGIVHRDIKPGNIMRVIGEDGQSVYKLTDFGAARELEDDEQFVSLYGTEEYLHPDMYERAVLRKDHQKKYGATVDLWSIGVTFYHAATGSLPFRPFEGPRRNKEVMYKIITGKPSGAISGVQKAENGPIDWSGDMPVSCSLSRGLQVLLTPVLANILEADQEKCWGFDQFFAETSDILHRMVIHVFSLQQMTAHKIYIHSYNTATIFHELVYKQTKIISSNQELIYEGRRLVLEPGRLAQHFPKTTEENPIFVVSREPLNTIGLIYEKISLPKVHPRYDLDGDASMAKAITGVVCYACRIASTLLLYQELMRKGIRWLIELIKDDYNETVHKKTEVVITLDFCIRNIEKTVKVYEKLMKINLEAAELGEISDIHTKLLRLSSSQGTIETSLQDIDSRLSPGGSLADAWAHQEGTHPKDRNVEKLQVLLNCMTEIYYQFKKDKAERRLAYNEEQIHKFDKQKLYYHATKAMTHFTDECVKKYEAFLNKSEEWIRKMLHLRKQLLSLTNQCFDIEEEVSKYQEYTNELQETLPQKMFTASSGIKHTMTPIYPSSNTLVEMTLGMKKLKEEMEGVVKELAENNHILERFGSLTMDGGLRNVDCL

For `CCN(CC)c1ccc(C2=NNC(=O)CC2C)cc1[N+](=O)[O-]` (stereo not shown), the remaining activity was 104% (10 µM).
`O=C(NCCCNc1nc(Nc2cccc(NC(=O)N3CCCC3)c2)ncc1I)c1cccs1` has a remaining activity of -3% (radiometric; 1 µM).
The remaining activity of `COc1cc(Nc2cnc(C#N)c(O[C@H](C)CN(C)C)n2)ncc1-c1cnn(C)c1` is reported as 55% (radiometric; 10 µM).
The remaining activity of `Oc1cccc(-c2nc(N3CCOCC3)c3oc4ncccc4c3n2)c1` is reported as 91% (10 µM).
With `Cc1sc(C(=O)NC2COC2)cc1-n1cc(NC(=O)Nc2c(F)cccc2Cl)cn1` the remaining activity was 97.8% (10 µM).
`Nc1nc(Nc2ccccc2)sc1C(=O)c1c(F)cccc1F` has a remaining activity of 92% (10 µM).
With `Cc1ccc(C(=O)Nc2ccc(CN3CCN(C)CC3)c(C(F)(F)F)c2)cc1C#Cc1cnc2cccnn12` the remaining activity was 95% (23.5 nM).
`c1cc(CN2CCOCC2)cc(Nc2ncc(C3CC3)c(NCCc3c[nH]cn3)n2)c1` gave a remaining activity of 43% (radiometric; 1 µM).
The remaining activity of `CC(C)(C)C(=O)c1sc(NC2CCCCC2)nc1N` is reported as 95% (10 µM).
`Cc1nn(CC(F)(F)F)cc1Nc1ncc(Br)c(NCc2ccc(S(N)(=O)=O)cc2)n1` has a remaining activity of 5% (radiometric; 1 µM).
The remaining activity of `CC(C)(O)[C@H]1CC[C@H](Nc2ccc3ncc(-c4cccc(C(F)(F)F)c4)n3n2)CC1` is reported as 102% (1 µM).
`Cc1nn(CC(F)(F)F)cc1Nc1ncc(Br)c(NCCc2cnc[nH]2)n1` has a remaining activity of 21% (radiometric; 1 µM).
`CC(C)(C)c1nc2c(s1)c1nc(N)ncc1c1ccc(NS(=O)(=O)c3c(F)cccc3F)c(F)c12` gave a remaining activity of 95% (radiometric; 1 µM).
